Where “and” joins values, the source holds several entries; their conditions need not be identical. Equal values may be shown once.

Series [1] concerns the target T1, Prostaglandin G/H synthase 1 (Ovis aries, UniProt P05979).
T1 sequence (P05979 whole entry): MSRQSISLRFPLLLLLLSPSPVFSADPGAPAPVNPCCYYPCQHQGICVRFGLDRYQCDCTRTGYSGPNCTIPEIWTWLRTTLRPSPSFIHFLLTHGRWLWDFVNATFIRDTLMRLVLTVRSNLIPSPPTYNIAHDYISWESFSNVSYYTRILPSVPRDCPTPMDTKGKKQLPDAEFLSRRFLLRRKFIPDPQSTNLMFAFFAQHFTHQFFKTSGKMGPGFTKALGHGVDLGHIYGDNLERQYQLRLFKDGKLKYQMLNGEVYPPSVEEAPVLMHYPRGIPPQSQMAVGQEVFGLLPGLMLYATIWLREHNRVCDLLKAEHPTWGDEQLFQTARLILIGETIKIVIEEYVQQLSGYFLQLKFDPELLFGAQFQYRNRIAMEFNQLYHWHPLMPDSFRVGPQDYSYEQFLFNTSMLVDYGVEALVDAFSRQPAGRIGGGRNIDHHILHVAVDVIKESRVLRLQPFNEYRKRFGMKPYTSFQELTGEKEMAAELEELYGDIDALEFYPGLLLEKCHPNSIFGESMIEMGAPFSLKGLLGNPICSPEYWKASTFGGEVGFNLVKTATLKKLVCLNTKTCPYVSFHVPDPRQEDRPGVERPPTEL
Briefly: Inhibition of ovine COX1 by colorimetric assay. In a few lines:
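Colorimetric ovine COX inhibitor screening kit, run per the supplier's protocol. Each experiment was done at least four times and reported as mean ± SEM.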

In series [2] the target is ATP-dependent translocase ABCB1 (Homo sapiens, UniProt P08183). Briefly: Inhibition of human recombinant P-glycoprotein after 40 mins by Pgp-Glo assay. In a few lines:
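Recombinant human P-gp membranes were incubated with test compound (dilution series, 0.781–200 μM) and 5 mM MgATP at 37 °C for 40 min. ATP detection buffer was added and luminescence developed at room temperature for 20 min. IC50 was fitted to concentration–luminescence data by nonlinear least squares.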

Series [3] addresses Multidrug resistance-associated protein 1 (Homo sapiens, UniProt P33527). Briefly: Inhibition of human MRP1 in human T98G cells assessed as potentiation of doxorubicin induced cytotoxicity at 50 uM pre-incubated for 2 hrs before doxorubicin addition and measured 4 days after doxorubicin exposure by MTT assay relative to untreated control. The class given is cell-based. The conditions noted are these: 96 h. In general terms: Tetrazolium dyes change colour on reduction, which living cells bring about.

Another series concerns T98G. Put plainly: Cytotoxicity against human T98G cells assessed as inhibition of cell growth at 1 uM by MTT assay. The class given is functional. The conditions noted are these: read-out: GI.

Multidrug resistance-associated protein 1, sequence (P33527 whole entry): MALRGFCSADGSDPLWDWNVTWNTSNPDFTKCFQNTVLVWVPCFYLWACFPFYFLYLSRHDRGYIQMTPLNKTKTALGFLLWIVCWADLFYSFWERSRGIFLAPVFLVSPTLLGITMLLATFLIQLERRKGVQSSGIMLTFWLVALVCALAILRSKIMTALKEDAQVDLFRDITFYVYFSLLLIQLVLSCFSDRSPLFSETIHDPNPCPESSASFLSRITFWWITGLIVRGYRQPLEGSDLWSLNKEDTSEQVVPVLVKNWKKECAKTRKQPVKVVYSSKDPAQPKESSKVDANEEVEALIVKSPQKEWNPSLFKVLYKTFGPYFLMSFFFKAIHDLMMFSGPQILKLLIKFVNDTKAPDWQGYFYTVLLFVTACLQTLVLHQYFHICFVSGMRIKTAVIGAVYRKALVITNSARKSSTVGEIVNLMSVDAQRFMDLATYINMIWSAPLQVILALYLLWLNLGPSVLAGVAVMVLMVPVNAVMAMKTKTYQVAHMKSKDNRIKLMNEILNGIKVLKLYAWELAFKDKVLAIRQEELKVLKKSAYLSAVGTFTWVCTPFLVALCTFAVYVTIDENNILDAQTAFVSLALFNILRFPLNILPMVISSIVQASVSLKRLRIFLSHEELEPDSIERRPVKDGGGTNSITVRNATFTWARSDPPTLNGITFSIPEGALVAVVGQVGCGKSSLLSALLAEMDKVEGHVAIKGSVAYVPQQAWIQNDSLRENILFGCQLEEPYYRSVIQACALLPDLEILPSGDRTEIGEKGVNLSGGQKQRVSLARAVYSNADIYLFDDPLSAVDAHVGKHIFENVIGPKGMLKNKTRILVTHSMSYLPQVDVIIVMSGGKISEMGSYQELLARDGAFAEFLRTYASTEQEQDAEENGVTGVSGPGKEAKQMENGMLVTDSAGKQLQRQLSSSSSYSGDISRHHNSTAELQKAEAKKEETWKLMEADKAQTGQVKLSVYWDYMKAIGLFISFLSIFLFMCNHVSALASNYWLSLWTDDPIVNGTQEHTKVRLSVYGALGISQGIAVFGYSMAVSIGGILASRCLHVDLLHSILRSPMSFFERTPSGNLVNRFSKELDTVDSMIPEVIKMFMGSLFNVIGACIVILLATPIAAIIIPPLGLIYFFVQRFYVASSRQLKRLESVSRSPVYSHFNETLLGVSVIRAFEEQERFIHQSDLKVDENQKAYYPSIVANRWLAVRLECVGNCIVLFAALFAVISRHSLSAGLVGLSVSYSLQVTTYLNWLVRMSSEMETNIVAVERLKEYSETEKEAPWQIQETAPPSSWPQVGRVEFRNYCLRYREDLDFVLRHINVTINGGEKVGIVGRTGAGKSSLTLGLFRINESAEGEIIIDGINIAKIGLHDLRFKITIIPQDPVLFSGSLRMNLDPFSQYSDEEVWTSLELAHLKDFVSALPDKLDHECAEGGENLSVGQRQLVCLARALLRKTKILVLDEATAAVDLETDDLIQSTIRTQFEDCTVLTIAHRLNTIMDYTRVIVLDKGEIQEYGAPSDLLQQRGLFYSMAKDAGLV
ATP-dependent translocase ABCB1, sequence (P08183 whole entry): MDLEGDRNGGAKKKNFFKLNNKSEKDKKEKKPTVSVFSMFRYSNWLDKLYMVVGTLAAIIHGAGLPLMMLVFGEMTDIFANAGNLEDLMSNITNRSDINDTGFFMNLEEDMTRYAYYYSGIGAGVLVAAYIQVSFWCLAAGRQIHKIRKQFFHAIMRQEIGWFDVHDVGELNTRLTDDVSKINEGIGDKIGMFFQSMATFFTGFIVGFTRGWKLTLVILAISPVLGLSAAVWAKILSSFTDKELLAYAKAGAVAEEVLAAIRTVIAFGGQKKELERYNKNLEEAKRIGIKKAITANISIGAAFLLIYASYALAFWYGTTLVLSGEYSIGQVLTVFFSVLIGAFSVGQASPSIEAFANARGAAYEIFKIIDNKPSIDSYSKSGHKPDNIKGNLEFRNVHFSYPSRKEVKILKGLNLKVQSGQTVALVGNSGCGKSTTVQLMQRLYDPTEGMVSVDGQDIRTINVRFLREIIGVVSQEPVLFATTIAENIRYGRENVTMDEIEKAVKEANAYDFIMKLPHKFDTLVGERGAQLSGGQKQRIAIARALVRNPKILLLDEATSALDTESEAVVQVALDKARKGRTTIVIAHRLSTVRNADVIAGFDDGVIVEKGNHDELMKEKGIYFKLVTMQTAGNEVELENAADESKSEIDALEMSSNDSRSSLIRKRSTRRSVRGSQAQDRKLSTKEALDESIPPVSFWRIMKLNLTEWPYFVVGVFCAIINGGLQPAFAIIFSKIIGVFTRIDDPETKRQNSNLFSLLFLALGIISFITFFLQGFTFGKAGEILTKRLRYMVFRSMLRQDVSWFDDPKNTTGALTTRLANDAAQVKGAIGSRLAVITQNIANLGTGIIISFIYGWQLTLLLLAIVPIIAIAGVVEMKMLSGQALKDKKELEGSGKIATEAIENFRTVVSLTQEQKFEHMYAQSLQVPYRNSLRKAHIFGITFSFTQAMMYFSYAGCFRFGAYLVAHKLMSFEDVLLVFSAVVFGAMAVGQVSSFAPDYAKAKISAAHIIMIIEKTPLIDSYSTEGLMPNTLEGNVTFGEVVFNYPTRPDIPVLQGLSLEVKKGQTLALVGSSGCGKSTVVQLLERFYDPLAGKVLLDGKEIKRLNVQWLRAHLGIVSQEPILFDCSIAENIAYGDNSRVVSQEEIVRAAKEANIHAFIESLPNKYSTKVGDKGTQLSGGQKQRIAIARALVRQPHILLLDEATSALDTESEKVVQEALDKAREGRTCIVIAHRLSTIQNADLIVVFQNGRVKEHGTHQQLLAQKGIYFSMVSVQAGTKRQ

By IC50 is commonly meant the concentration that gives 50% inhibition. Take `Cc1c(CC(=O)O)c2ccccc2n1C(=O)c1ccc(Cl)cc1`: the concentration for half-maximal inhibition (IC50) in series [1] came to 0.01 µM; in series [2], 20 µM.

With `CCc1c(CC(=O)O)c2ccccc2n1C(=O)c1ccc(Cl)cc1`, the “inhibition (INH)” value in series [3] is “Active”. The IC50 in series [1] is greater than 400 µM; in series [2], 20 µM.

As for `O=C(O)Cc1c(-c2ccccc2)n(C(=O)c2ccc(Cl)cc2)c2ccccc12`, in series [3], the “inhibition (INH)” value was “Active”. Further, the concentration for half-maximal inhibition (IC50) in series [1] is greater than 400 µM; in series [2] it was 18 µM.

For the compound `COc1cccc2c(CC(=O)O)c(C)n(C(=O)c3ccc(Cl)cc3)c12`, the “inhibition (INH)” value in series [3] is given as “Active”. Besides, the figures for the concentration for half-maximal inhibition (IC50) in series [1] and in series [2] were greater than 400 µM and 15 µM, respectively.

Regarding `COc1ccc2c(CC(=O)O)c(C)n(C(=O)c3ccc(Cl)cc3)c2c1`, the 50% inhibitory concentration (IC50) in series [1] is greater than 200 µM; in series [2] it was 9.8 µM.

Turning to `CCc1cccc2c(CC(=O)O)cn(C(=O)c3ccc(Cl)cc3)c12`, the “inhibition (INH)” value in series [3] is reported as “Not Active”. For the same compound, the IC50 in series [1] is greater than 400 µM; in series [2] it was 17 µM.

Turning to `COc1cccc2c1C(=O)c1c(O)c3c(c(O)c1C2=O)C[C@@](O)(C(=O)CO)C[C@@H]3O[C@H]1C[C@H](N)[C@H](O)[C@H](C)O1` [DOXORUBICIN], the inhibition of growth at 1 µM with T98G was determined as 40%.

Take `COc1ccc2c(c1)c(CC(=O)O)c(C)n2C(=O)c1ccc(Cl)cc1` [INDOMETHACIN]: in series [2], the 50% inhibitory concentration (IC50) is 32 µM and 28 µM.

These data come from ChEMBL document CHEMBL2169858, “Design and synthesis of indomethacin analogues that inhibit P-glycoprotein and/or multidrug resistant protein without COX inhibitory activity” (J Med Chem, 2012).
